Experimental findings from PMC2575414 (Bioorganic & medicinal chemistry letters, 2008) are described below.

One experiment deals with human liver cathepsin B (Homo sapiens, UniProt P07858). Nature of the experiment: Cathepsin B inhibition assay. The experiment is classed as biochemical. A digest of the protocol:
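Human liver cathepsin B (1 nM) in 50 mM NaOAc pH 6.0 with 1 mM EDTA and 0.5 mM DTT. Z-Arg-Arg-AMC at 50 µM or 250 µM, plus varying inhibitor concentrations in DMSO (2% total). Ki is the mean of triplicates from Dixon plots (r ≥ 0.95). Selectivity ratio is […].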

In experiment [1] the target is T1, porcine erythrocyte μ-calpain (Sus scrofa, UniProt P35750).
T1 sequence (P35750 1-714): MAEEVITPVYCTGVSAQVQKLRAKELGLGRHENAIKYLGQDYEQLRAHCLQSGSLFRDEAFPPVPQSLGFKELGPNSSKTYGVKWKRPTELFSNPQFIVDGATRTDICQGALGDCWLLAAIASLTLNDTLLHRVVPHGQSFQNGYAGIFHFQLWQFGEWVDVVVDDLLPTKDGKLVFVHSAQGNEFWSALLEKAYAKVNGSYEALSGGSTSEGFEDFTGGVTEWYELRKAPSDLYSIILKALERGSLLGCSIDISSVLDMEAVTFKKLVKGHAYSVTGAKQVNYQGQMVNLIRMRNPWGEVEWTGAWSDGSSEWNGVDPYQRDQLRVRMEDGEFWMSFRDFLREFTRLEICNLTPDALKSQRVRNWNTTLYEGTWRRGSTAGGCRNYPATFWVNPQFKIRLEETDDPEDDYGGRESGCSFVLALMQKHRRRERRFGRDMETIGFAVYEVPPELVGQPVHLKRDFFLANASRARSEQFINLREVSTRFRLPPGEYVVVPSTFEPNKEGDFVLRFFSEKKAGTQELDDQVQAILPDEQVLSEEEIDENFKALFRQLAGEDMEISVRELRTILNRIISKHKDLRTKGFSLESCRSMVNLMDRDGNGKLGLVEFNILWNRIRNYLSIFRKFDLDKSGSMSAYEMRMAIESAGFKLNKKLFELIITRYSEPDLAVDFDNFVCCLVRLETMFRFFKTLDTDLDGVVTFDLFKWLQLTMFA
T1 sequence (P04574 1-266 partner): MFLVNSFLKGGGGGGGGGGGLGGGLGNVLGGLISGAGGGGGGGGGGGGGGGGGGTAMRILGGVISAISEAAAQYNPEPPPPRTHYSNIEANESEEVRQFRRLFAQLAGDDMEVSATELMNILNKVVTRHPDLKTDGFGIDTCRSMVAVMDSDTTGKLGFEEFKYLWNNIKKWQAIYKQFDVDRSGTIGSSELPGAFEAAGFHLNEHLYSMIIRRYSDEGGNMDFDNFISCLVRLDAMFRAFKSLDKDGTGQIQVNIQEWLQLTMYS
Nature of the experiment: Calpain inhibition assay. The format is biochemical.

Where a SMILES comes first, the peptide text is derived from it. [ ]: non-standard residue; d: D form. The star is where a group is joined. Hydrocinnamoyl = O=C(CCc1ccccc1)*; Ac5c = NC1(C(=O)O)CCCC1; Deg = CCC(N)(CC)C(=O)O

In the case of `O=C[C@H](Cc1ccccc1)NC(=O)C1(NC(=O)CCc2ccccc2)CCCC1` [Compound 2, 1-(3-Phenyl-propionylamino)-cyclopentane carboxylic acid (1-benzyl-2-oxo-ethyl)-amide] (Hydrocinnamoyl-[Ac5c]-Phe-aldehyde), the “cathepsin B inhibition relative to compound 3” value on human liver cathepsin B (2 compared to 3) is given as 3 fold. Further, on human liver cathepsin B (as stated in abstract), the “selectivity for cathepsin B compared to μ-calpain” value is given as 3 fold.
Consider `CCC(CC)(NC(=O)CCc1ccccc1)C(=O)N[C@H](C=O)Cc1ccccc1` [Compound 3, N-(1-Benzyl-2-oxo-ethyl)-2-ethyl-2-(3-phenyl-propionylamino)-butyramide] (Hydrocinnamoyl-[Deg]-Phe-aldehyde), for which the “selectivity for μ-calpain compared to cathepsin B” value in experiment [1] is listed as “over 35 fold”. For the same compound, the “potency for μ-calpain inhibition relative to compound 2” value in experiment [1] (3 compared to 2) is listed as “over 20 fold”.
